Active and inactive are the calls of the source.
Legend:
[1] = Displacement of radioligand from GABAB receptor at 10 uM
[2] = system: Mus musculus; assay: Anticonvulsant activity against maximal electroshock-induced seizures in CD1 mouse model at 20 mg/kg, po treated 30 mins before electroshock application; type: functional, organism-based; set-up: dose 20 mg/kg
Method in brief: (§1)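 Male CD-1 mice dosed po (10 mL/kg in 5% DMSO/95% of 0.5% HPMC/1% Tween 80) 30 min before corneal electroshock at 50 mA for 0.2 s, with 1% proparacaine in each eye. Latency to hindlimb extension recorded to 0.1 s. No extension within 6 s scored as protected (latency 6 s). Reported as protected/tested (8 per group), or EC50 derived from latency scores.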

[3] = system: Rattus norvegicus; assay: Antinociceptive activity in formalin-treated Sprague-Dawley rat model assessed as reduction in hind paw flinches at 34 mg/kg, po measured during 11 to 60 mins of phase 2 flinches; type: functional; set-up: scale not given: the % may be the effect or the level left
Method in brief: (§2)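 A small metal band was glued to the right hind paw of male Sprague-Dawley rats 1 h before testing. Compound given po in 0.5% methylcellulose 1 h before the test, then 50 μL of 2.5% formalin injected sc into the dorsal paw. Flinches counted electromagnetically for 60 min; phase II covers 11-60 min post-injection.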

[4] = target: D(2) dopamine receptor (Homo sapiens) (UniProt P14416); assay: Displacement of radioligand from dopamine D2 receptor at 10 uM
D(2) dopamine receptor (Homo sapiens), sequence (P14416 whole entry): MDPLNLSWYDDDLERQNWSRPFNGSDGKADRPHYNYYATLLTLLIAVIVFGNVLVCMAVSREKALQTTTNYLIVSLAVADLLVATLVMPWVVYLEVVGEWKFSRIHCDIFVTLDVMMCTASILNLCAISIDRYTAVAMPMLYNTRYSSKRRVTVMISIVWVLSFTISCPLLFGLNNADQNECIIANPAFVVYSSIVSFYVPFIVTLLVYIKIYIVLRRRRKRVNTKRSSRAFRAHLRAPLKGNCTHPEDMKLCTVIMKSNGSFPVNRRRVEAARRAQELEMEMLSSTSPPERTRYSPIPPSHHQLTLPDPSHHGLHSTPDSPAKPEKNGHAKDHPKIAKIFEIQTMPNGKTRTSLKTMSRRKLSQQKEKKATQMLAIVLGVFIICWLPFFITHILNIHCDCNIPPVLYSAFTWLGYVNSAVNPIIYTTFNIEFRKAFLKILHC

[5] = target: T1, Endothelin-1 receptor (Homo sapiens) (UniProt P25101); assay: Displacement of [125I]endothelin-1 from human recombinant endothelin A receptor expressed in CHO cells; type: cell-based
T1 sequence (whole entry): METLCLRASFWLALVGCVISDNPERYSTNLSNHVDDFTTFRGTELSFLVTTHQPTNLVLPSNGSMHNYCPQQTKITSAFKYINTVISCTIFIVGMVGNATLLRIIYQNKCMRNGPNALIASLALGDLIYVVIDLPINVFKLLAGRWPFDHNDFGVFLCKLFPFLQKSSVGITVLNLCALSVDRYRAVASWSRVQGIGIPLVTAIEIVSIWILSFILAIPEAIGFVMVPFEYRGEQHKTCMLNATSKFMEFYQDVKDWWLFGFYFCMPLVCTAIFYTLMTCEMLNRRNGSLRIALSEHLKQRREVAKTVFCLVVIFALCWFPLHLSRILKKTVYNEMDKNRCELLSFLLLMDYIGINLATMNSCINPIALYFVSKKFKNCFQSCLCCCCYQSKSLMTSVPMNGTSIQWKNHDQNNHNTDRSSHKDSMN

[6] = organism: Rattus norvegicus; assay: Displacement of [125I]peptide YY from neuropeptide Y receptor in rat cerebral cortex at 10 uM; type: tissue-based
[7] = system: Rattus norvegicus; assay: Analgesic activity in po dosed Sprague-Dawley rat assessed as reduction of spinal nerve ligation-induced allodynia score; type: functional
Method in brief: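 L5 spinal nerve tightly ligated distal to the DRG under halothane in male Sprague-Dawley rats, followed by 2-3 weeks of recovery. Von Frey withdrawal thresholds taken on a wire-mesh floor (top threshold 15 g), with baseline measured before dosing. Compound given po in 0.5% methylcellulose; testing at 1 and 2 h post-dose.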

[8] = system: Rattus norvegicus; assay: Antinociceptive activity in formalin-treated Sprague-Dawley rat model assessed as reduction in hind paw flinches at 10 mg/kg, po measured during 11 to 60 mins of phase 2 flinches; type: functional; set-up: scale not given: the % may be the effect or the level left; method in brief: as §2
[9] = system: Rattus norvegicus; assay: Analgesic activity in Sprague-Dawley rat assessed as reduction of spinal nerve ligation-induced allodynia score at 10 mg/kg, po; type: functional; set-up: scale not given: the % may be the effect or the level left
Method in brief: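 Male Sprague-Dawley rats; L5 spinal nerve tightly ligated with 4.0 silk distal to the DRG under halothane, then 2-3 weeks recovery. Dosed po in 0.5% methylcellulose. Von Frey tactile withdrawal thresholds measured on a wire mesh floor, top threshold 15 g. Baseline taken just before dosing; testing at 1 and 2 h post-dose.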

[10] = target: Cannabinoid receptor 1 (Homo sapiens) (UniProt P21554); assay: Displacement of [3H]CP-55940 from human recombinant CB1 receptor expressed in CHO cells at 10 uM; type: cell-based
Cannabinoid receptor 1 (Homo sapiens), sequence (P21554 whole entry): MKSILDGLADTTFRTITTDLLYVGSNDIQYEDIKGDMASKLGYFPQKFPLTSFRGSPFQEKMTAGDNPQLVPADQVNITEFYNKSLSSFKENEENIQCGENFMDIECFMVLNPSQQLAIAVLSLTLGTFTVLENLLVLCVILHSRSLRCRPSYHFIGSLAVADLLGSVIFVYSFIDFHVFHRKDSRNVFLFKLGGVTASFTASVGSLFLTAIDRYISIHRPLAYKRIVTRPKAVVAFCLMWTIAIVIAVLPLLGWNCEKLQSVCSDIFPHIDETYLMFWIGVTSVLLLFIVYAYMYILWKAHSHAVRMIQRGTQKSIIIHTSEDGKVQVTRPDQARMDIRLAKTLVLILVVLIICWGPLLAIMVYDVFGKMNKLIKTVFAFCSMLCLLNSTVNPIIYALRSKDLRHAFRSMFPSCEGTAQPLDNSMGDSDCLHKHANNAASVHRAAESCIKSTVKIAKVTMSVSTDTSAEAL

[11] = target: Cannabinoid receptor 2 (Homo sapiens) (UniProt P34972); assay: Displacement of [3H]WIN-55212-2 from human recombinant CB2 receptor expressed in CHO cells at 10 uM; type: cell-based
Cannabinoid receptor 2 (Homo sapiens), sequence (P34972 whole entry): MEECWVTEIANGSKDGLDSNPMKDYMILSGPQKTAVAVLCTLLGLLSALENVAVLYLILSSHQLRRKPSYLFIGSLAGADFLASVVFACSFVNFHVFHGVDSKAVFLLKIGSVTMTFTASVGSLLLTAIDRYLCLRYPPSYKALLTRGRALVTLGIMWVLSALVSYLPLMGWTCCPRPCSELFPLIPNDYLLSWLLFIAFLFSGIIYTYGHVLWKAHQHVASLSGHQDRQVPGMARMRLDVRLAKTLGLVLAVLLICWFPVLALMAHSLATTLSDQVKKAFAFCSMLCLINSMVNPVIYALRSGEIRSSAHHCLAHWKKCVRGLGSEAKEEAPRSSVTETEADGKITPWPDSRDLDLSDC

[12] = target: Delta-type opioid receptor (Homo sapiens) (UniProt P41143); assay: Displacement of [3H]DADLE from human recombinant delta opioid receptor expressed in CHO cells at 10 uM; type: cell-based
Delta-type opioid receptor (Homo sapiens), sequence (P41143 whole entry): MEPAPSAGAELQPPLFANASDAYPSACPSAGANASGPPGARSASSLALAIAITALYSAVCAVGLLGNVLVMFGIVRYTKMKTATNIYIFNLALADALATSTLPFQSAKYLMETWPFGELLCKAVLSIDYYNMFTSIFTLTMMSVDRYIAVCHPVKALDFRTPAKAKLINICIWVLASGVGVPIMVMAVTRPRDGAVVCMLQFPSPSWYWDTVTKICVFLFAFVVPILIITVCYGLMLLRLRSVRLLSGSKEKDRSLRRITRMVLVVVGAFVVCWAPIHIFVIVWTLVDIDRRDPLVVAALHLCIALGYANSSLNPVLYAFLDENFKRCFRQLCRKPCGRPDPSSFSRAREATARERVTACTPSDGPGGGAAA

[13] = target: Kappa-type opioid receptor (Rattus norvegicus) (UniProt P34975); assay: Displacement of [3H]U69593 from rat recombinant kappa opioid receptor expressed in CHO cells at 10 uM; type: cell-based
Kappa-type opioid receptor (Rattus norvegicus), sequence (P34975 whole entry): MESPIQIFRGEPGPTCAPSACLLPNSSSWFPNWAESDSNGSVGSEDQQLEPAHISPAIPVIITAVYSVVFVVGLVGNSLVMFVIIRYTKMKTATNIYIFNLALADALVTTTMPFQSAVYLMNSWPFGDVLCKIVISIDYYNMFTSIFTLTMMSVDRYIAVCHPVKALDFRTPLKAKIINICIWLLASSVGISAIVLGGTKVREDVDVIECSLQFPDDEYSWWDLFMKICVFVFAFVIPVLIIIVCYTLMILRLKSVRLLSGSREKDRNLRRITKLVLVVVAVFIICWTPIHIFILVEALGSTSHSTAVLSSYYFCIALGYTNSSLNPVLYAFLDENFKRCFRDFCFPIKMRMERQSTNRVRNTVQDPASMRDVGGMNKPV

[14] = target: Kappa-type opioid receptor (Rattus norvegicus) (UniProt P34975); assay: Displacement of [3H]U69593 from rat recombinant kappa opioid receptor expressed in CHO cells at 30 uM; type: cell-based
[15] = target: Mu-type opioid receptor (Homo sapiens) (UniProt P35372); assay: Displacement of [3H]diprenorphine from human recombinant mu opioid receptor expressed in HEK293 cells at 10 uM; type: cell-based
Mu-type opioid receptor (Homo sapiens), sequence (P35372 whole entry): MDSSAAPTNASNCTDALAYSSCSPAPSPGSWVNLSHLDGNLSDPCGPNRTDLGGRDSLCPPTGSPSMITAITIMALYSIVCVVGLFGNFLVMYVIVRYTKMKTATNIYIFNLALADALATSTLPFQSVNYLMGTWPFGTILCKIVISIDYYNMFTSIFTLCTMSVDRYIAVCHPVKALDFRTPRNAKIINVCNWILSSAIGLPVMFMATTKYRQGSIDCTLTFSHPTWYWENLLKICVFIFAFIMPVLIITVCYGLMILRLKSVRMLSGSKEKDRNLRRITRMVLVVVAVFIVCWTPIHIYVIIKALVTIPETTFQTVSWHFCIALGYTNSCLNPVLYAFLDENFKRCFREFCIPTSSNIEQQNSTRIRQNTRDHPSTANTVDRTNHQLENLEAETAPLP

[16] = Binding affinity to Calcium channel DHP site at 10 uM by displacement assay
[17] = Binding affinity to Calcium channel diltiazem site at 10 uM by displacement assay
[18] = Binding affinity to sodium channel site 2 at 10 uM by displacement assay
[19] = Binding affinity to voltage-dependent N-type calcium channel at 10 uM by displacement assay
[20] = system: Mus musculus; assay: Anticonvulsant activity against maximal electroshock-induced seizures in CD1 mouse model at 10 mg/kg, po treated 30 mins before electroshock application; type: functional, organism-based; set-up: dose 10 mg/kg; method in brief: as §1
[21] = system: Rattus norvegicus; assay: Antinociceptive activity in formalin-treated Sprague-Dawley rat model assessed as reduction in hind paw flinches at 17 mg/kg, po measured during 11 to 60 mins of phase 2 flinches; type: functional; set-up: scale not given: the % may be the effect or the level left
Method in brief: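 Male Sprague-Dawley rats dosed po in 0.5% methylcellulose 1 h before assay. A 0.5 g metal band was glued to the right hind paw 1 h beforehand. 2.5% formalin (50 μL) was injected sc into the dorsal right hind paw. An electromagnetic detector counted flinches for 60 min; phase II is 11-60 min post-injection.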

Activity [1] [%] | Activity [4] [%] | Activity [5] [%] | Activity [6] [%] | Structure (SMILES) | Activity [2] | ED50 [7] [mg/kg] | further results
12 | 0 | 0 | 33 | Cn1/c(=N/NC(=O)CC2CCCC2)sc2cc(OC(F)(F)F)ccc21 | Active |  | Activity [3]: 28%
0 | 0 | 0 | 0 | CC(C)OC(=O)N/N=c1\sc2cc(OC(F)(F)F)ccc2n1C | Active | 16.2 | Activity [8]: 47%; Activity [9]: 100%; Activity [10]: 19%; Activity [11]: 0%; Activity [12]: 10%; Activity [13]: 15%; Activity [14]: 0%; Activity [15]: 0%; Activity [16]: 0%; Activity [17]: 0%; Activity [18]: 35%; Activity [19]: 0%
16 | 0 | 0 | 0 | Cn1/c(=N/NC(=O)CC(C)(C)C)sc2cc(OC(F)(F)F)ccc21 |  | 20 | Activity [20]: Active; Activity [21]: 55%
